pIC50: −log10 of the molar value.
How the values were obtained:
T47D = experiment: Cytotoxicity against human T47D cells after 72 hrs by MTT assay; format: functional
How it was run: (§1)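 MTT redox read-out; absorbance taken at 0 h (T0) and after 72 h exposure, with untreated cells as control (C). GI50 solved from (T − T0)/(C − T0) = 50%, i.e. viability halved relative to untreated after correction for time-zero cell count.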

HeLa = experiment: Cytotoxicity against human HeLa cells after 72 hrs by MTT assay; format: functional; how it was run: as §1
[1] = Cytotoxicity against human U87 cells after 72 hrs by MTT assay; format: functional, U-87MG ATCC; details: U-87 MG; how it was run: as §1
786-0 = experiment: Cytotoxicity against human 786-0 cells after 72 hrs by MTT assay; format: functional; details: 786-0, 72 h; how it was run: as §1
T98G = experiment: Cytotoxicity against human T98G cells after 72 hrs by MTT assay; format: functional; how it was run: as §1
BXPC-3 = experiment: Cytotoxicity against human BxPC3 cells after 72 hrs by MTT assay; format: functional; details: BXPC-3, 72 h; how it was run: as §1
NCI-H69 [2] = experiment: Cytotoxicity against human H69 cells; format: functional, cell-based
NCI-H69 [3] = experiment: Ratio of NDGA IC50 to compound IC50 for human H69 cells; format: functional

Compound	GI50 (T47D)	GI50 (HeLa)	GI50 [1]	GI50 (786-0)	GI50 (T98G)	GI50 (BXPC-3)	pIC50 (NCI-H69 [2])	Ratio IC50 (NCI-H69 [3])
COc1ccc(CCNS(=O)(=O)c2ccc(OC)c(OC)c2)cc1OC	> 100 µM	> 100 µM	> 100 µM	> 100 µM	> 100 µM	> 100 µM		
COc1ccc(C(=O)N2CCc3cc(OC)c(OC)cc3C2)cc1OC	11.9 µM	8.23 µM	20.6 µM	24.1 µM	10.1 µM	13.6 µM		
COc1ccc(CNC(=O)NCc2ccc(OC)c(OC)c2)cc1OC	> 100 µM	> 100 µM	> 100 µM	> 100 µM	> 100 µM	> 100 µM		
COc1ccc(C2NCCc3cc(OC)c(OC)cc32)cc1OC (stereo not drawn)	> 100 µM	57.6 µM	> 100 µM	> 100 µM	> 100 µM	> 100 µM		
COc1ccc(NS(=O)(=O)c2ccc(OC)c(OC)c2)cc1OC	> 100 µM	> 100 µM	> 100 µM	> 100 µM	> 100 µM	> 100 µM		
COc1ccc(C2=NCCc3cc(OC)c(OC)cc32)cc1OC	> 100 µM	79.3 µM	> 100 µM	> 100 µM	> 100 µM	> 100 µM		
COc1ccc(NC(=O)c2ccc(OC)c(OC)c2)cc1OC	> 100 µM	> 100 µM	> 100 µM	> 100 µM	> 100 µM	> 100 µM		
COc1ccc(CCNC(=O)c2ccc(OC)c(OC)c2)cc1OC	> 100 µM	> 100 µM	> 100 µM	> 100 µM	> 100 µM	> 100 µM		
COc1ccc(CCNC(=O)Cc2ccc(OC)c(OC)c2)cc1OC	> 100 µM	> 100 µM	> 100 µM	> 100 µM	> 100 µM	> 100 µM		
COc1ccc(CNS(=O)(=O)c2ccc(OC)c(OC)c2)cc1OC	> 100 µM	> 100 µM	> 100 µM	> 100 µM	> 100 µM	> 100 µM		
COc1ccc(CC(=O)N2CCc3cc(OC)c(OC)cc3C2)cc1OC	> 100 µM	> 100 µM	> 100 µM	> 100 µM	> 100 µM	> 100 µM		
COc1ccc(S(=O)(=O)N2CCc3cc(OC)c(OC)cc3C2)cc1OC	> 50 µM	> 50 µM	> 50 µM	> 50 µM	> 50 µM	> 50 µM		
COc1ccc(CN2CCc3cc(OC)c(OC)cc3C2)cc1OC	45.4 µM	55.9 µM	> 100 µM	> 100 µM	> 100 µM	> 100 µM		
COc1ccc(C(=O)C2=NCCc3cc(OC)c(OC)cc32)cc1OC	16.1 µM	16.9 µM	> 100 µM	> 100 µM	> 100 µM	26.3 µM		
COc1ccc(/C=C/C(=O)NCc2ccc(OC)c(OC)c2)cc1OC	> 100 µM	> 75 µM	57.1 µM	68.4 µM	70.3 µM	> 75 µM		
COc1ccc(CNC(=O)c2ccc(OC)c(OC)c2)cc1OC	> 100 µM	> 100 µM	> 100 µM	> 100 µM	> 100 µM	> 100 µM		
COc1ccc(CC(=O)Nc2ccc(OC)c(OC)c2)cc1OC	> 100 µM	> 100 µM	> 100 µM	> 100 µM	> 100 µM	> 100 µM		
COc1ccc(CNC(=O)Cc2ccc(OC)c(OC)c2)cc1OC	> 100 µM	> 100 µM	> 100 µM	> 100 µM	> 100 µM	> 100 µM		
COc1ccc(NC(=O)Nc2ccc(OC)c(OC)c2)cc1OC	> 50 µM	> 50 µM	> 50 µM	> 50 µM	> 50 µM	> 50 µM		
COc1ccc(CNC(=O)Nc2ccc(OC)c(OC)c2)cc1OC	> 100 µM	> 100 µM	> 100 µM	> 100 µM	> 100 µM	> 100 µM		
COc1ccc(/C=C/C=C/c2ccc(OC)c(OC)c2)cc1OC	> 100 µM	> 100 µM	> 100 µM	2.67 µM	> 100 µM	3.41 µM		
COc1ccc(/C=C/C(=O)Nc2ccc(OC)c(OC)c2)cc1OC	> 50 µM	> 50 µM	> 50 µM	> 50 µM	> 50 µM	> 50 µM		
Oc1ccc(CCCCc2ccc(O)c(O)c2)cc1O							6.52	10
COc1ccc(/C=C2/CCc3cc(OC)c(OC)cc32)cc1OC (mixture of isomers)	4.24 µM	> 25 µM	> 25 µM	5.5 µM	> 25 µM	8.1 µM		
COc1ccc([C@H]2O[C@H](c3ccc(OC)c(OC)c3)[C@@H](C)[C@H]2C)cc1OC [GANSCHISANDRINE]	4.4 µM	> 75 µM	> 75 µM	> 75 µM	58.3 µM	17.2 µM		
CC(Cc1ccc(O)c(O)c1)C(C)Cc1ccc(O)c(O)c1 (stereo not drawn) [NORDIHYDROGUAIARETIC ACID]							5.36	
COc1ccc(C[C@@H](C)[C@@H](C)Cc2ccc(OC)c(OC)c2)cc1OC [TERAMEPROCOL]	5.36 µM	> 50 µM	> 50 µM	4.54 µM	> 50 µM	17.1 µM		
